As usually defined, the IC50 is the point on the concentration scale where inhibition reaches its midpoint.

The test system of one data set is SW-620. The experiment in a line: Growth inhibition of human SW620 cells at 10 uM measured after 48 hrs by SRB assay relative to control. The data set is classed as functional. Particulars: read-out: GI. The essentials:
(§1)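 Single-dose NCI screen at 10 μM: 48 h exposure at 37°C, 5% CO2; adherent cells fixed in cold TCA (final 10%), suspension cells in TCA (final 16%); SRB stain solubilized in 10 mM Trizma base, absorbance 515 nm; percent growth inhibition calculated relative to untreated control and time-zero plates.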
On the technique in general: In SRB staining, fixed cells bind dye roughly in proportion to their protein.

The next data set deals with HT-29. Nature of the data set: Growth inhibition of human HT-29 cells at 10 uM measured after 48 hrs by SRB assay relative to control. The data set is classed as functional. The settings on record: HT-29, read-out: GI. The gist of the method:
(§2)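 NCI screen: cells seeded at […] per well and preincubated 24 h (37°C, 5% CO2). Compound stocks in DMSO, tested at a single 10 μM. Exposure 48 h. Adherent cells fixed with cold TCA (10% final), suspension cells with 16% TCA. SRB stain read at 515 nm. Percent growth inhibition reported against time-zero and untreated controls.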

In the next data set the test system is A549. The experiment in a line: Growth inhibition of human A549 cells at 10 uM measured after 48 hrs by SRB assay relative to control. The data set is classed as functional. Particulars: A549, read-out: GI. The gist of the method: as §2
A further data set concerns HCT-116. Nature of the data set: Growth inhibition of human HCT-116 cells at 10 uM measured after 48 hrs by SRB assay relative to control. Particulars: read-out: GI. The data set is classed as functional. The essentials: as §2
The next data set has as its system NCI-H460. Nature of the data set: Growth inhibition of human NCI-H460 cells at 10 uM measured after 48 hrs by SRB assay relative to control. The data set is classed as functional. The settings on record: NCI-H460, read-out: GI. The gist of the method: as §2
Data set [1] relates to Panel NCI-60 (60 carcinoma cell lines). Nature of the data set: Antiproliferative activity against human NCI-60 cells assessed as growth inhibition at 10 uM measured after 48 hrs by SRB assay relative to control. The data set is classed as functional. Particulars: read-out: GI. The essentials:
as §2

The subject of another data set is NCI-H322M. Nature of the data set: Growth inhibition of human NCI-H322M cells at 10 uM measured after 48 hrs by SRB assay relative to control. The data set is classed as functional. Particulars: read-out: GI. The gist of the method: as §2
Another data set deals with KM12. Nature of the data set: Growth inhibition of human KM12 cells at 10 uM measured after 48 hrs by SRB assay relative to control. The data set is classed as functional. The settings on record: KM12, read-out: GI. The gist of the method:
as §2

The subject of another data set is RPMI-8226. The experiment in a line: Growth inhibition of human RPMI-8226 cells at 10 uM measured after 48 hrs by SRB assay relative to control. Particulars: RPMI-8226, read-out: GI. The data set is classed as functional. The gist of the method: as §1
Another data set has as its system OVCAR-3. The experiment in a line: Growth inhibition of human OVCAR-3 cells at 10 uM measured after 48 hrs by SRB assay relative to control. The data set is classed as functional. The settings on record: OVCAR-3, read-out: GI. The gist of the method: as §2
In a further data set the test system is MCF7. Nature of the data set: Growth inhibition of human MCF7 cells at 10 uM measured after 48 hrs by SRB assay relative to control. The data set is classed as functional. The settings on record: read-out: GI. The essentials:
as §2

A further data set concerns UO-31. Nature of the data set: Growth inhibition of human UO-31 cells at 10 uM measured after 48 hrs by SRB assay relative to control. The settings on record: read-out: GI. The data set is classed as functional. The essentials: as §1
The next data set concerns ACHN. The experiment in a line: Growth inhibition of human ACHN cells at 10 uM measured after 48 hrs by SRB assay relative to control. Particulars: read-out: GI. The data set is classed as functional. The gist of the method:
as §2

The test system of a further data set is RXF 393. Nature of the data set: Growth inhibition of human RXF 393 cells at 10 uM measured after 48 hrs by SRB assay relative to control. The data set is classed as functional. Particulars: read-out: GI. The essentials: as §1
A short description of data set [2]: Cytotoxicity against human PCS-800-017 cells assessed as reduction in cell viability measured after 24 hrs by MTT assay. The data set is classed as toxicity, cell-based. The gist of the method:
(§3)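 MTT viability with 24 h incubation in 96-well plates. Five semi-log concentrations from 0.01 to 100 μM. Formazan absorbance read at 570 nm, with 690 nm background subtracted. Run in triplicate. IC50 obtained by sigmoidal dose-response fitting. Cells are leukemia HL-60(TB) and normal lymphocytes (PCS-800-017).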
(Formazan colour is commonly taken as a measure of viable cells.)

The next data set deals with HL-60. The experiment in a line: Cytotoxicity against human HL-60 cells assessed as reduction in cell viability measured after 24 hrs by MTT assay. Particulars: HL-60, 24 h. The data set is classed as functional, cell-based. The essentials: as §3

Regarding `CCOc1cc(/C=N/Nc2nc(-c3ccc(Br)cc3)cs2)ccc1OCc1ccccc1`, the inhibition of growth at 10 µM was 76.1% in the data set on SW-620; 73.9% in the data set with HT-29; 76.4% in the data set with A549; 70.9% with HCT-116; 78.6% in the data set with NCI-H460; 31.8% in data set [1].

As to `Cc1c(/C=N/Nc2nc(-c3cccc([N+](=O)[O-])c3)cs2)c(=O)n(-c2ccccc2)n1C`, the inhibition of growth at 10 µM in data set [1] is 16.2%.

With `COc1cc(/C=N/Nc2nc(-c3cccc([N+](=O)[O-])c3)cs2)ccc1OCc1ccccc1`, the inhibition of growth at 10 µM in data set [1] stood at 28.8%.

In the case of `O=[N+]([O-])c1cccc(-c2csc(N/N=C/c3ccc4c(c3)OCO4)n2)c1`, the inhibition of growth at 10 µM in data set [1] was 18.2%.

As to `O=[N+]([O-])c1cc(/C=N/Nc2nc(-c3ccccc3)cs2)ccc1Cl`, the inhibition of growth at 10 µM was 83.1% in the data set on NCI-H322M; 86.6% with KM12; 85.1% with RPMI-8226; 96.2% with OVCAR-3; 89.9% in the data set on MCF7; 21.5% in data set [1].

As to `CCOc1cc(/C=N/Nc2nc(-c3ccccc3)cs2)ccc1OCc1ccccc1`, the inhibition of growth at 10 µM with UO-31 turned out to be 48.1%; in [1] it was 14.5%.

As for `C(=N\Nc1nc(-c2ccccc2)cs1)/c1ccc(OCc2ccccc2)cc1`, the inhibition of growth at 10 µM in the data set with ACHN amounted to 79.8%; in data set [1], 13.1%.

Regarding `COc1cc(/C=N/Nc2nc(-c3ccc(Cl)cc3)cs2)ccc1OCc1ccccc1`, the figures for the inhibition of growth at 10 µM (with MCF7; in data set [1]) were 45% and 16.5%, respectively.

Consider `CCOc1cc(/C=N/Nc2nc(-c3ccc(Cl)cc3)cs2)ccc1OCc1ccccc1`, for which the inhibition of growth at 10 µM was found to be 76.2% in the data set with SW-620; 87.4% in the data set with A549; 87.5% in the data set on HCT-116; 88.8% in the data set with NCI-H460; 37.1% in [1].

Regarding `CCOc1cc(/C=N/Nc2nc(-c3ccccc3)cs2)ccc1O`, the inhibition of growth at 10 µM in data set [1] is 36.9%.

With `COc1cc(/C=N/Nc2nc(-c3ccccc3)cs2)ccc1OCc1ccccc1`, in data set [1], the inhibition of growth at 10 µM came to 19.1%.

As for `O=[N+]([O-])c1cccc(-c2csc(N/N=C/c3ccc(Cl)c([N+](=O)[O-])c3)n2)c1`, the inhibition of growth at 10 µM in [1] came to 36%.

On to `CCOc1cc(/C=N/Nc2nc(-c3cccc([N+](=O)[O-])c3)cs2)ccc1OCc1ccccc1`, for which the inhibition of growth at 10 µM with RXF 393 turned out to be 79.2%; in data set [1], 23.9%.

For `Cc1c(/C=N/Nc2nc(-c3ccc(Br)cc3)cs2)c(=O)n(-c2ccccc2)n1C`, the inhibition of growth at 10 µM in data set [1] was found to be 9.82%.

As to `O=[N+]([O-])c1cccc(-c2csc(N/N=C/c3ccc(OCc4ccccc4)cc3)n2)c1`, the inhibition of growth at 10 µM in data set [1] is 18.5%.

On to `COc1cccc2c1C(=O)c1c(O)c3c(c(O)c1C2=O)C[C@@](O)(C(=O)CO)C[C@@H]3O[C@H]1C[C@H](N)[C@H](O)[C@H](C)O1` [DOXORUBICIN], for which the IC50 at 24 h in data set [2] was determined as 12.5 µM. Moreover, the IC50 in the data set with HL-60 was 0.45 µM.

The record behind these values is ChEMBL document CHEMBL6177937, “Design, synthesis, and biological evaluation of novel thiazole derivatives as PI3K/mTOR dual inhibitors” (RSC Med Chem, 2024).
